# Legend:
# Plasma = assay: Anticoagulant activity in human plasma assessed as concentration required to produce 50% increase in activated partial thromboplastin time; assay type: functional
# In short: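 Citrated (one-tenth volume 0.11 M) plasma from healthy volunteers, spun 2,000 g 10 min, kept on ice; 10 mM DMSO stock diluted in plasma, up to 7 concentrations; aPTT on automated coagulometer, duplicates as mean ratio to baseline; EC1.5x (50% prolongation) by linear interpolation, as total plasma concentration.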
# [1] = Half life in human liver microsomes; assay type: ADME, microsome
# Coagulation factor VII = target: T1, Coagulation factor VII (Homo sapiens, UniProt P08709); assay: Inhibition of human coagulation factor 7a using H-(D)-Ile-Pro-Arg-pNA as substrate after 10 to 120 mins at 25 degC by spectrophotometric method
# T1 sequence (P08709 whole entry): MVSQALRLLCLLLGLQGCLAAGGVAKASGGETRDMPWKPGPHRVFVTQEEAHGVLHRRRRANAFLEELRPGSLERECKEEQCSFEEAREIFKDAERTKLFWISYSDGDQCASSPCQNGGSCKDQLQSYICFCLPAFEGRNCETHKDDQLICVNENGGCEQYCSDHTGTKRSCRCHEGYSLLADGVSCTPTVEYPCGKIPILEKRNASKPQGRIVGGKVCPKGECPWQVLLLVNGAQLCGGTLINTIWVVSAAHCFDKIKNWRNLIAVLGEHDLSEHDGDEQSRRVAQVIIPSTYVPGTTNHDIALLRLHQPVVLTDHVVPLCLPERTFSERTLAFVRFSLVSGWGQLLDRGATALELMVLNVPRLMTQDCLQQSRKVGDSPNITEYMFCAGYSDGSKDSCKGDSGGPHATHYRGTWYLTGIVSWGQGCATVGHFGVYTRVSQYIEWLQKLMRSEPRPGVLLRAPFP
# Coagulation factor IX = Coagulation factor IX (Homo sapiens, UniProt P00740); assay: Inhibition of human coagulation factor 9a using methylsulfonyl-D-cyclohexylglycyl-Gly-Arg-AMC as substrate after 10 to 120 mins at 37 degC by spectrophotometric method
# Coagulation factor IX, sequence (P00740 47-191 limits assumed): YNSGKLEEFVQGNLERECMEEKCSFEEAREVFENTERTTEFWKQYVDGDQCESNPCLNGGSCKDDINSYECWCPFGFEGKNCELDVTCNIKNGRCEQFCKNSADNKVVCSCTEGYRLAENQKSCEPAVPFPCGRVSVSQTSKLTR
# Coagulation factor IX, sequence (P00740 227-461 limits assumed): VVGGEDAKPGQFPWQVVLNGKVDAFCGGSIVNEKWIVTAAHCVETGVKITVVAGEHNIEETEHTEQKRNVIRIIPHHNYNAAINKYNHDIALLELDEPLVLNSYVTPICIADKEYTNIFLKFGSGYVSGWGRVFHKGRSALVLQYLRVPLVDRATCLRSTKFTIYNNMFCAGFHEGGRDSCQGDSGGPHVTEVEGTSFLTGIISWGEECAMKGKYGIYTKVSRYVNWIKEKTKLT
# In short: (§1)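 Purified human proteases, 37 °C; reaction started by adding enzyme to substrate (up to 4× Km) ± inhibitor; compound from DMSO, 1% DMSO final except where noted. […] Buffers: FXIa, chymotrypsin, tPA, plasmin, urokinase in 50 mM HEPES pH 7.4, 145 mM NaCl, 5 mM KCl, 0.1% PEG 8000; FXa, thrombin, trypsin, plasma kallikrein, aPC in 100 mM Na phosphate pH 7.4, 200 mM NaCl, 0.5% PEG 8000; FIXa in 50 mM Tris pH 7.4, 100 mM NaCl, 5 mM CaCl2, 0.5% PEG 8000, 2% DMSO.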
# Coagulation factor X = Coagulation factor X (Homo sapiens, UniProt P00742); assay: Inhibition of human coagulation factor 10a using N-benzoyl-Ile-Glu-(OH,OMe)-Gly-Arg-pNA as substrate after 10 to 120 mins at 37 degC by spectrophotometric method; in short: as §1
# Coagulation factor X, sequence (P00742 41-179 limits assumed): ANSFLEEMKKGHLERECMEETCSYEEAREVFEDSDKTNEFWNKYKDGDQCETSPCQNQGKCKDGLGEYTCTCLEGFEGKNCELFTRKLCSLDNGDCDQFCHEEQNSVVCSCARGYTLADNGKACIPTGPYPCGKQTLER
# Coagulation factor X, sequence (P00742 235-488 limits assumed): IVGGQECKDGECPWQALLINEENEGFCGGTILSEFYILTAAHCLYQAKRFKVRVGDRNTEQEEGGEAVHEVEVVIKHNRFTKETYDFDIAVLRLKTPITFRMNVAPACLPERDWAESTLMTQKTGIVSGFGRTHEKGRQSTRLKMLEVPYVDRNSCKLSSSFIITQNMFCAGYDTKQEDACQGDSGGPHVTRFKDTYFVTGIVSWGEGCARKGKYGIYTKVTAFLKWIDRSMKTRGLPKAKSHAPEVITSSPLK
# Coagulation factor XII = target: T2, Coagulation factor XII (Homo sapiens, UniProt P00748); assay: Inhibition of human coagulation factor 12a using H-(D)-CHT-Gly-Arg-pNA as substrate after 10 to 120 mins at 25 degC by spectrophotometric method
# T2 sequence (P00748 whole entry): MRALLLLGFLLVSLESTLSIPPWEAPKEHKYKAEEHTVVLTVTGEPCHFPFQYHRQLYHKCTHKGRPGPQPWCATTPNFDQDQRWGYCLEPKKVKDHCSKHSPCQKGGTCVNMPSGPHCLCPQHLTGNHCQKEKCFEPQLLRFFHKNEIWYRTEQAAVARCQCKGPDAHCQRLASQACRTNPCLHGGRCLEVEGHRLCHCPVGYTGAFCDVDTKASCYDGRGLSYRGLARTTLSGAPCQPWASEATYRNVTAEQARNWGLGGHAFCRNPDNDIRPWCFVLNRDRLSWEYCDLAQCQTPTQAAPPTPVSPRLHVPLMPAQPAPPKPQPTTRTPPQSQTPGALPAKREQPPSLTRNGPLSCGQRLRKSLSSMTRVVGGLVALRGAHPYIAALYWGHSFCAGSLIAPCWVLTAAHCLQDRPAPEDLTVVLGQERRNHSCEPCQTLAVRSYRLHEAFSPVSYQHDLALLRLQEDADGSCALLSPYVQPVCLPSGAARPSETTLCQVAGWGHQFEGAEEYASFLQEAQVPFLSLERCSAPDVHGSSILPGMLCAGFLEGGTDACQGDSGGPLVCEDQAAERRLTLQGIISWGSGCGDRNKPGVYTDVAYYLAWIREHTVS
# Prothrombin = Prothrombin (Homo sapiens, UniProt P00734); assay: Inhibition of human thrombin using pyroGlu-Pro-Arg-pNA as substrate after 10 to 120 mins at 37 degC by spectrophotometric method; in short: as §1
# [2] = Inhibition of human trypsin using N-benzoyl-Ile-Glu-(OH,OMe)-Gly-Arg-pNA as substrate after 10 to 120 mins at 37 degC by spectrophotometric method; in short: as §1
# Plasma kallikrein = Plasma kallikrein (Homo sapiens, UniProt P03952); assay: Inhibition of human plasma kallikrein using H-(D)-Pro-Phe-Arg-pNA as substrate after 10 to 120 mins at 37 degC by spectrophotometric method; in short: as §1
# Plasma kallikrein, sequence (P03952 20-390 limits assumed): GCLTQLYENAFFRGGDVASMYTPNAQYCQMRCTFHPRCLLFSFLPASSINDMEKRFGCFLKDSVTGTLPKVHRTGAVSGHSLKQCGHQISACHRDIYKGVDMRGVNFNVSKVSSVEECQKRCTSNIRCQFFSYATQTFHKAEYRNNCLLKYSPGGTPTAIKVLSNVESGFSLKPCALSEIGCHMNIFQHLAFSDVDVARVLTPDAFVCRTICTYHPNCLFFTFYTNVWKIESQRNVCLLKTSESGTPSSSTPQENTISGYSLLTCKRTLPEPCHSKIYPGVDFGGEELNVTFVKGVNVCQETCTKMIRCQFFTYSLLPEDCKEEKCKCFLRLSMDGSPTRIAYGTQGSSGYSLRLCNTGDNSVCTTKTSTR
# Plasma kallikrein, sequence (P03952 391-638 limits assumed): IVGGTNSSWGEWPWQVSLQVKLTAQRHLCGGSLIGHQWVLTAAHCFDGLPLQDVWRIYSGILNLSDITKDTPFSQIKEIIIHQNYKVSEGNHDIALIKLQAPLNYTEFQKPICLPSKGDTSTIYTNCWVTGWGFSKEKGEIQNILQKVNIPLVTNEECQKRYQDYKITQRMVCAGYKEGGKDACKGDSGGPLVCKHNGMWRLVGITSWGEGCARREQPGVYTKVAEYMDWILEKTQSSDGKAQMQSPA
# [3] = target: Vitamin K-dependent protein C (Homo sapiens, UniProt P04070); assay: Inhibition of human activated protein C using pyroGlu-Pro-Arg-pNA as substrate after 10 to 120 mins at 37 degC by spectrophotometric method; in short: as §1
# Vitamin K-dependent protein C, sequence (P04070 43-197 limits assumed): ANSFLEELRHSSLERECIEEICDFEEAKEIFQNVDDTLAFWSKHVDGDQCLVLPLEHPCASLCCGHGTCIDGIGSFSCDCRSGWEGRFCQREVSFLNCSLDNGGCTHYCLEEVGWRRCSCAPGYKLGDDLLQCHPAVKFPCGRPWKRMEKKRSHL
# Vitamin K-dependent protein C, sequence (P04070 212-461 limits assumed): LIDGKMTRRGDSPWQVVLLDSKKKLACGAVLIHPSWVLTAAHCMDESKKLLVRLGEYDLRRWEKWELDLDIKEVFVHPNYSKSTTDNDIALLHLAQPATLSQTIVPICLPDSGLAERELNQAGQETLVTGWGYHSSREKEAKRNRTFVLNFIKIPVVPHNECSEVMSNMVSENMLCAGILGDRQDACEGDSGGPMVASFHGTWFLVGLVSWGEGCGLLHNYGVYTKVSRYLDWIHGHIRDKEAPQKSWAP
# Plasminogen = Plasminogen (Homo sapiens, UniProt P00747); assay: Inhibition of human plasmin using H-(D)-Val-Leu-LyspNA as substrate after 10 to 120 mins at 37 degC by spectrophotometric method; in short: as §1
# Plasminogen, sequence (P00747 97-580 limits assumed): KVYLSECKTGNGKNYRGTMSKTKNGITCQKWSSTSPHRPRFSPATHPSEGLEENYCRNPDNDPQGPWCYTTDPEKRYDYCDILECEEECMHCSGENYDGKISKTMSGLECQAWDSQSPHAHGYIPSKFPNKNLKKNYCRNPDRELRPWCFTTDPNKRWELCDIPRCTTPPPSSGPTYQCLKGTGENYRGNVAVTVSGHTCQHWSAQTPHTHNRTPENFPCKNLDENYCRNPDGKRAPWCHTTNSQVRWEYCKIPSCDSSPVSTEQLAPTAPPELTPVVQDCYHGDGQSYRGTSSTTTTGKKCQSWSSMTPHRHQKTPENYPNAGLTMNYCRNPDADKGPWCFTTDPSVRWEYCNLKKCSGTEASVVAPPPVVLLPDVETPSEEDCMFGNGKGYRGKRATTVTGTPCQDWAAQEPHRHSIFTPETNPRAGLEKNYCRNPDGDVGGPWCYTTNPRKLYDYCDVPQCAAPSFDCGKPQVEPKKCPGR
# Plasminogen, sequence (P00747 581-810 limits assumed): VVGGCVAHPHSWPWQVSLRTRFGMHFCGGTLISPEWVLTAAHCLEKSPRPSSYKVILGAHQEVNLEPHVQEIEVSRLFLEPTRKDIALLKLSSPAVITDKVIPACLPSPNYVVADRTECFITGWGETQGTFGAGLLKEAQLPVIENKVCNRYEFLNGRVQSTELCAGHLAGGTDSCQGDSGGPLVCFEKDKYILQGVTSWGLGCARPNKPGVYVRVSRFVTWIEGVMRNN
# [4] = target: Tissue-type plasminogen activator (Homo sapiens, UniProt P00750); assay: Inhibition of human tissue plasminogen activator using methylsulfonyl-D-cyclohexylalanyl-GlyArg-pNA as substrate after 10 to 120 mins at 37 degC by spectrophotometric method; in short: as §1
# Tissue-type plasminogen activator, sequence (P00750 whole entry): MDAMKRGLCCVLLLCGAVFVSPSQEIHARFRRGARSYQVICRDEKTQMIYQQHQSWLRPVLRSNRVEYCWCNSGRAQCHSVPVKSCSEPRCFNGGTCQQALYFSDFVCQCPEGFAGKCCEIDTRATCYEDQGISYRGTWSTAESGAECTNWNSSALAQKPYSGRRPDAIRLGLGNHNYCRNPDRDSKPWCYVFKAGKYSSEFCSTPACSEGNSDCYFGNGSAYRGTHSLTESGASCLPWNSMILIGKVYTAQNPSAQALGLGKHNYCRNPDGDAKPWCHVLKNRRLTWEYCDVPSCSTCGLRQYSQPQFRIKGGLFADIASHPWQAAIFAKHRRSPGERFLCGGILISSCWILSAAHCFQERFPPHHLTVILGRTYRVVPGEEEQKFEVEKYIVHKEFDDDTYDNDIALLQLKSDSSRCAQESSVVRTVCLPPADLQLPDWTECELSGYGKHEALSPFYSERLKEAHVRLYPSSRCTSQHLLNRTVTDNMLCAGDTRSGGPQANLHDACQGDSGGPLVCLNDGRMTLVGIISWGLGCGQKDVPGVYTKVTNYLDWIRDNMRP
# [5] = target: Urokinase-type plasminogen activator (Homo sapiens, UniProt P00749); assay: Inhibition of human urokinase using pyro-Glu-Gly-Arg-pNA as substrate after 10 to 120 mins at 37 degC by spectrophotometric method; in short: as §1
# [6] = Inhibition of human chymotrypsin using MeO-SucArg-Pro-Tyr-pNA as substrate after 10 to 120 mins at 37 degC by spectrophotometric method; in short: as §1
# [7] = Half life in Beagle dog at 0.19 mg/kg, iv administered as 10 mins infusion or 0.32 mg/kg, po via gavage administered as cassette dose by LC-MS/MS method; assay type: ADME, organism-based, Canis lupus familiaris; details: in vivo
# In short: (§2)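 Dog PK vehicles as footnoted: iv in 70% PEG 400/20% water/10% ethanol; po either 70% PEG 400/20% TPGS/10% ethanol or the same PEG 400/water/ethanol vehicle used for iv.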
# [8] = Volume of distribution at steady state in Beagle dog at 0.19 mg/kg, iv administered as 10 mins infusion or 0.32 mg/kg, po via gavage administered as cassette dose by LC-MS/MS method; assay type: ADME, organism-based, Canis lupus familiaris; details: in vivo, read-out: Vdss; in short: as §2
# Canis familiaris [9] = assay: Oral bioavailability in Beagle dog at 0.32 mg/kg administered via gavage as cassette dose by LC-MS/MS method; assay type: ADME, organism-based, Canis lupus familiaris; details: in vivo; in short: as §2
# Canis familiaris [10] = assay: AUC in Beagle dog at 0.32 mg/kg, po administered via gavage as cassette dose by LC-MS/MS method; assay type: ADME, organism-based, Canis lupus familiaris; details: in vivo; in short: as §2
# [11] = Half life in dog liver microsomes; assay type: ADME, Canis lupus familiaris, microsome
# [12] = Protein binding in dog plasma; assay type: ADME, cell-free, Canis lupus familiaris; details: read-out: PPB (converted)
# [13] = Permeability from apical to basolateral side in human Caco2 cells; assay type: ADME, cell-based; details: Caco-2, read-out: permeability
# Coagulation factor XI [14] = target: T3, Coagulation factor XI (Homo sapiens, UniProt P03951); assay: Inhibition of human coagulation factor 11a using pyroGlu-Pro-Arg-pNA as substrate after 10 to 120 mins at 25 degC by spectrophotometric method
# T3 sequence (P03951 19-387 limits assumed): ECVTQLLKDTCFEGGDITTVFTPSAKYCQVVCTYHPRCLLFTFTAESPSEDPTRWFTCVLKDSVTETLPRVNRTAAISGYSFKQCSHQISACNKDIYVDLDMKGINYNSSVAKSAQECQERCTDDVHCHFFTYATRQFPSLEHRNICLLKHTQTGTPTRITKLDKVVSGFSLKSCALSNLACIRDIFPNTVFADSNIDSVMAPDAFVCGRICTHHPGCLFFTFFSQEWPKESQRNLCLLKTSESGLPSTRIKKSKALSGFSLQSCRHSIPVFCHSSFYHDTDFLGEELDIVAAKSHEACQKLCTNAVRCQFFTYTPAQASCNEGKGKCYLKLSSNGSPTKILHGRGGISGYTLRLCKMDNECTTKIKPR
# T3 sequence (P03951 388-625 limits assumed): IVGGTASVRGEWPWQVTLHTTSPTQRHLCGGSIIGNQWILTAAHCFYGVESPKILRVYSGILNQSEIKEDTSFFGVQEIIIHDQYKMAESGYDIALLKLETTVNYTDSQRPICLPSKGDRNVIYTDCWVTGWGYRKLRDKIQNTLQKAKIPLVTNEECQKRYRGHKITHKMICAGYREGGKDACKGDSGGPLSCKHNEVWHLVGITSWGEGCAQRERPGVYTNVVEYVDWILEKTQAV
# Coagulation factor XI [15] = target: T3, Coagulation factor XI; assay: Inhibition of human coagulation factor 11a using pyroGlu-Pro-Arg-pNA as substrate after 10 to 120 mins at 37 degC by spectrophotometric method; in short: as §1
# [16] = Half life in Beagle dog at 0.2 mg/kg, iv administered as 10 mins infusion or 0.4 mg/kg, po via gavage administered as cassette dose by LC-MS/MS method; assay type: ADME, organism-based, Canis lupus familiaris; details: in vivo; in short: as §2
# [17] = Volume of distribution at steady state in Beagle dog at 0.2 mg/kg, iv administered as 10 mins infusion or 0.4 mg/kg, po via gavage administered as cassette dose by LC-MS/MS method; assay type: ADME, organism-based, Canis lupus familiaris; details: in vivo, read-out: Vdss; in short: as §2
# Canis familiaris [18] = assay: Oral bioavailability in Beagle dog at 0.4 mg/kg administered via gavage as cassette dose by LC-MS/MS method; assay type: ADME, organism-based, Canis lupus familiaris; details: in vivo; in short: as §2
# Canis familiaris [19] = assay: AUC in Beagle dog at 0.4 mg/kg, po administered via gavage as cassette dose by LC-MS/MS method; assay type: ADME, organism-based, Canis lupus familiaris; details: in vivo; in short: as §2
# Canis familiaris [20] = assay: Half life in Beagle dog at 0.2 mg/kg, iv administered as 10 mins infusion or 0.35 mg/kg, po via gavage administered as cassette dose by LC-MS/MS method; assay type: ADME, organism-based, Canis lupus familiaris; details: in vivo; in short: as §2
# Canis familiaris [21] = assay: Volume of distribution at steady state in Beagle dog at 0.2 mg/kg, iv administered as 10 mins infusion or 0.35 mg/kg, po via gavage administered as cassette dose by LC-MS/MS method; assay type: ADME, organism-based, Canis lupus familiaris; details: in vivo; in short: as §2
# [22] = Oral bioavailability in Beagle dog at 0.35 mg/kg administered via gavage as cassette dose by LC-MS/MS method; assay type: ADME, organism-based, Canis lupus familiaris; details: in vivo; in short: as §2
smiles,measurement,setting,value
COC(=O)Nc1ccc2c(c1)NC(=O)CC/C=C/C[C@H](NC(=O)/C=C/c1cc(Cl)ccc1-n1cnnn1)c1nc-2c[nH]1,EC1.5,Plasma,0.27 µM
same,half-life,[1],0.683 h
same,Ki,Coagulation factor VII,1670 nM
same,Ki,Coagulation factor IX,> 27100 nM
same,Ki,Coagulation factor X,> 13300 nM
same,Ki,Coagulation factor XII,> 3050 nM
same,Ki,Prothrombin,> 11500 nM
same,Ki,[2],1520 nM
same,Ki,Plasma kallikrein,16 nM
same,Ki,[3],> 21500 nM
same,Ki,Plasminogen,> 14200 nM
same,Ki,[4],> 6150 nM
same,Ki,[5],5050 nM
same,Ki,[6],1500 nM
same,half-life,[7],1.2 h
same,Vd,[8],1.8 L/kg
same,F,Canis familiaris [9],1%
same,AUC,Canis familiaris [10],0.0025 µM·h
same,half-life,[11],> 2 h
same,fraction unbound,[12],0.085
same,Papp A→B,[13],< 1.5 ×10⁻⁶ cm/s
COC(=O)Nc1ccc2c(c1)OCCCCC[C@H](NC(=O)/C=C/c1cc(Cl)ccc1-n1cnnn1)c1nc-2c[nH]1,Ki,Coagulation factor XI [14],420 nM
COC(=O)Nc1ccc2c(c1)OCCCCCC[C@H](NC(=O)/C=C/c1cc(Cl)ccc1-n1cnnn1)c1nc-2c[nH]1,Ki,Coagulation factor XI [15],159 nM
same,half-life,[16],2.1 h
same,Vd,[17],2.2 L/kg
same,F,Canis familiaris [18],17%
same,AUC,Canis familiaris [19],0.119 µM·h
same,half-life,[11],1.47 h
COC(=O)Nc1ccc2c(c1)NC(=O)CCCCC[C@H](NC(=O)/C=C/c1cc(Cl)ccc1-n1cnnn1)c1nc-2c[nH]1,Ki,Coagulation factor XI [15],3.2 nM
same,EC1.5,Plasma,1.2 µM
same,half-life,[1],0.567 h
same,t1/2,Canis familiaris [20],1.1 h
same,Vdss,Canis familiaris [21],3.9 L/kg
same,bioavailability,[22],0%
same,half-life,[11],> 2 h
same,fraction unbound,[12],0.066
same,Papp A→B,[13],< 1.5 ×10⁻⁶ cm/s
